Test [1] in a line: Cytotoxicity against human RH4 cells assessed as combinational index measured at fraction affected value of 0.27 in presence of vorinostat at 10 uM incubated for 72 hrs by CellTiter-Glo Luminescent cell viability assay. Type of test: functional. Summed up: (§1)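 Viability after 72 h of single-agent or combined treatment with the HDAC inhibitor (0.05–0.25 μM) and the EZH2 inhibitor. EZH2 inhibitor range: U937 5–25 μM; RH4 10–50 μM. Synergy was assessed by combination index and isobologram analysis.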

The nature of test [2]: Cytotoxicity against human RH4 cells assessed as combinational index measured at fraction affected value of 0.45 in presence of vorinostat at 20 uM incubated for 72 hrs by CellTiter-Glo Luminescent cell viability assay. Type of test: functional. Put shortly: as §1
Test [3] in a line: Cytotoxicity against human RH4 cells assessed as reduction in cell viability at 50 uM incubated for 72 hrs by CellTiter-Glo Luminescent cell viability assay relative to control. Type of test: functional. The settings on record: Rh4, 72 h.
Test [4] deals with Histone-lysine N-methyltransferase EZH2 (Homo sapiens, UniProt Q15910). In words: Inhibition of EZH2 in human RH4 cells assessed as H3K27me3 level at 50 uM incubated for 96 hrs by Western blot analysis. It is filed as cell-based.
Test [5] concerns the target T1, Histone deacetylase (Homo sapiens) (UniProt Q13547+O15379+Q9UBN7+Q92769+Q9UQL6+Q8WUI4+Q9BY41+Q96DB2+P56524+Q9UKV0+Q969S8). In words: Inhibition of HDAC in human U937 cells assessed as Ac-H3 level at 50 uM incubated for 96 hrs by Western blot analysis (reference value: 1). The settings on record: U-937. Type of test: cell-based.
Test [6] addresses T1, Histone deacetylase (Homo sapiens). Kind of test: Inhibition of HDAC in human U937 cells assessed as Ac-H3 level at 50 uM incubated for 120 hrs by Western blot analysis (reference value: 1). Type of test: cell-based. The following applies: U-937.
Test [7] addresses T2, Protein deacetylase HDAC6 (Homo sapiens) (UniProt Q9UBN7).
T2 sequence (whole entry): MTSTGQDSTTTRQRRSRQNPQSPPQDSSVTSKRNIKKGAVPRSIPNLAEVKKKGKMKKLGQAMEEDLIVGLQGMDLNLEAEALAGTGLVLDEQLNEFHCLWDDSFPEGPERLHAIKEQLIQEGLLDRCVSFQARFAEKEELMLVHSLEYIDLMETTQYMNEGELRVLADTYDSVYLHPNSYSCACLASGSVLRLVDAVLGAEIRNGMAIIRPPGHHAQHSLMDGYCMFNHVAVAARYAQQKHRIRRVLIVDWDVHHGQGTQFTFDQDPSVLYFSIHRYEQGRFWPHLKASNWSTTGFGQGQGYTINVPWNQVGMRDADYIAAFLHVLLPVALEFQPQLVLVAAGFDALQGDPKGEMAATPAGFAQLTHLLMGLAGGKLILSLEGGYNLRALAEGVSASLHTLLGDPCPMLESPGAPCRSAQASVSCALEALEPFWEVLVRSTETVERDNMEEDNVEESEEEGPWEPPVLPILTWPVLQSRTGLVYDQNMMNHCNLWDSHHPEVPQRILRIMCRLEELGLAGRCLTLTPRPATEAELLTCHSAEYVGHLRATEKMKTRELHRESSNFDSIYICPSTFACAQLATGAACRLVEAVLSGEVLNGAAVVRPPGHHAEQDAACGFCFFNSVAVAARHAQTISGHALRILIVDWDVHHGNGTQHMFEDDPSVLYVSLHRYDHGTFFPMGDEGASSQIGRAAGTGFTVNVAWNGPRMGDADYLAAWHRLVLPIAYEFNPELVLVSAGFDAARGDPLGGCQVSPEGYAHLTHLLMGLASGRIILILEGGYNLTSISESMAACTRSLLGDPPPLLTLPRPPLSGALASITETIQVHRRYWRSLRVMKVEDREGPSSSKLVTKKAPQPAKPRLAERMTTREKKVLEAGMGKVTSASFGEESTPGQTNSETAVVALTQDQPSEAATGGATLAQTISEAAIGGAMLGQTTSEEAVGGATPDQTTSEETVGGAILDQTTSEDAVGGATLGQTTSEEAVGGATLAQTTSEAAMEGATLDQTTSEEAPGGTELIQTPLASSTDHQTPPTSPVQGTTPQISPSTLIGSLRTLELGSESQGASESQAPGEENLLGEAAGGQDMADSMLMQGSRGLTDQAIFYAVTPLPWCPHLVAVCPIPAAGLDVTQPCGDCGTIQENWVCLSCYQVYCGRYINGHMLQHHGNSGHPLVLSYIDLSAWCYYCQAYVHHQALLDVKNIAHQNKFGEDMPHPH
In words: Inhibition of HDAC6 in human RH4 cells assessed as acetylated alpha-tubulin level at 50 uM in presence of vorinostat incubated for 96 hrs by Western blot analysis (reference value: 1). It is filed as cell-based. Put shortly: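 RH4 cells co-treated with EZH2 inhibitor at 50 μM plus HDAC inhibitor at 0.15 μM; Western blot after 72 or 96 h for H3K27me3 or acetyl-tubulin, vinculin loading control; densitometry normalized to loading control then DMSO vehicle.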

In test [8] the target is Histone deacetylase 2 (Homo sapiens, UniProt Q92769).
The target in test [9] is T3, Protein deacetylase HDAC6 (Homo sapiens, UniProt Q9UBN7).
T3 sequence (Q9UBN7 whole entry): T2 sequence (whole entry)
Kind of test: Inhibition of human recombinant HDAC6 using AMC-K(Ac)GL as substrate by fluorescence based assay.

For test [10], the system named is U-937. In words: Cytotoxicity against human U937 cells assessed as reduction in cell viability at 25 uM incubated for 96 hrs by CellTiter-Glo Luminescent cell viability assay relative to control. It is filed as functional. The settings on record: U-937, 96 h. Summed up:
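Viability of U937 (5–25 μM) and RH4 (5–35 μM) cells after 48, 72 and 96 h of treatment at increasing concentrations.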

The subject of test [11] is THP-1. In words: Cytotoxicity against human THP1 cells assessed as reduction in cell viability incubated for 72 hrs by CellTiter-Glo Luminescent cell viability assay. It is filed as functional, cell-based. The settings on record: THP-1, 72 h. Summed up: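 Antiproliferative IC50 after 72 h of treatment. Values are means of three independent experiments, each measured in triplicate, ± SD.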

A short description of test [12]: Cell cycle arrest in human RH4 cells assessed as G0/G1 accumulation at 14 uM incubated for 72 hrs by propidium iodide staining based flow cytometry (reference value: 46.2 %). It is filed as functional.
The nature of test [13]: Cell cycle arrest in human RH4 cells assessed as G0/G1 accumulation at 28 uM incubated for 72 hrs by propidium iodide staining based flow cytometry (reference value: 46.2 %). Type of test: functional.
Test [14] in a line: Cell cycle arrest in human RH4 cells assessed as S accumulation at 28 uM incubated for 72 hrs by propidium iodide staining based flow cytometry (reference value: 29.9 %). Type of test: functional.
Test [15] can be described thus: Induction of apoptosis in human RH4 cells assessed as late apoptotic cells at 14 uM incubated for 72 hrs by annexin V-FITC staining based flow cytometry (reference value: 2.1 %). It is filed as functional.
Test [16] is described as follows: Induction of apoptosis in human RH4 cells assessed as necrotic cells at 14 uM incubated for 72 hrs by annexin V-FITC staining based flow cytometry (reference value: 0.4 %). It is filed as functional.
Test [17] is described as follows: Induction of apoptosis in human RH4 cells assessed as early apoptotic cells at 28 uM incubated for 72 hrs by annexin V-FITC staining based flow cytometry (reference value: 10.8 %). It is filed as functional.
Test [18] relates to U-937. Kind of test: Cell cycle arrest in human U937 cells assessed as increase in subG1 accumulation incubated for 72 hrs by propidium iodide staining based assay. Type of test: functional.

pIC50: −log10 of the molar value.

Sequence of Histone deacetylase 2 (Q92769 whole entry): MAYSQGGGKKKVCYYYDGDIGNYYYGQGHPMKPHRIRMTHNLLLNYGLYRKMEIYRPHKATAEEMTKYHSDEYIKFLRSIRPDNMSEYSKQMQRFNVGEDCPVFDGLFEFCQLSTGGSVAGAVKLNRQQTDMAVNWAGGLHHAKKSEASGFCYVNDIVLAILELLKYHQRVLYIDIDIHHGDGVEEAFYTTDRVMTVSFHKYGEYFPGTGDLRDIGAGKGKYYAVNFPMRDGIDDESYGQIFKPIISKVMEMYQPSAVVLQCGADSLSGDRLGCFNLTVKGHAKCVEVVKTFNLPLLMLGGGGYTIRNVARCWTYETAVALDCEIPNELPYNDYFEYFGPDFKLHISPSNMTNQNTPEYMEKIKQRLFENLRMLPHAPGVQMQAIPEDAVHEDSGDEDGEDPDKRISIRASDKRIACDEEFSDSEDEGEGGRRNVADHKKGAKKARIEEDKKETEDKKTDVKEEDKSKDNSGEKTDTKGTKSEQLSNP
Sequence of Histone-lysine N-methyltransferase EZH2 (Q15910 whole entry, looked up): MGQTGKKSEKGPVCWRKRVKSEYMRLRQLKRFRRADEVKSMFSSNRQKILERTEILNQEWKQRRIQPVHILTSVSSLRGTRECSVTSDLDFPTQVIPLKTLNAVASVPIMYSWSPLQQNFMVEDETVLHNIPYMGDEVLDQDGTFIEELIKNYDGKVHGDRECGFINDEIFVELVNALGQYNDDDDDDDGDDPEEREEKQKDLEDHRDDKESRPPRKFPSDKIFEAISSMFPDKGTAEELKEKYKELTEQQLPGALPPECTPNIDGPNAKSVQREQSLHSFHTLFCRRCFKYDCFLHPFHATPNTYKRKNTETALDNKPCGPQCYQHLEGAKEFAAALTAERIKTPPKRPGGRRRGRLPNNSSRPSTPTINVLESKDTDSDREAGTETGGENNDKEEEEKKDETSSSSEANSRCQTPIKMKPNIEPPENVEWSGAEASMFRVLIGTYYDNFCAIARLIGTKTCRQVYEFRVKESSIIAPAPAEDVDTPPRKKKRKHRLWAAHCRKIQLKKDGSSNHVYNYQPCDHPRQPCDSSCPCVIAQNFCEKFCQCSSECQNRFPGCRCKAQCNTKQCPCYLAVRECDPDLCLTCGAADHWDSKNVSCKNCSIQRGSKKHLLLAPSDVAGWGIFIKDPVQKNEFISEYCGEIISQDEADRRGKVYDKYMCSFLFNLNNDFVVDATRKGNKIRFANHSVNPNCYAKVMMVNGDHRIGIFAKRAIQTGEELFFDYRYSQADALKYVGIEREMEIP

With `Cc1cc(C)c(CNC(=O)c2cc(C)n(-c3ccccc3)c2C)c(=O)[nH]1`, the CI in test [1] stood at 0.64; in test [2], 0.49. Further, the inhibition at 50 µM in test [3] is above 30%. For the same compound, the fold change (FC) in test [4] is 0.3; in test [5], 1.4; in test [6], 0.7; in test [7], 1.3.

As to `Cc1cc(C)c(CNC(=O)c2cc(C)n(-c3cccc(NC(=O)CCCCCCC(=O)NO)c3)c2C)c(=O)[nH]1`, the pIC50 in test [8] is 5.88; in test [9] it was 8.30; in [11], 4.92. In addition, the inhibition at 25 µM in test [10] was found to be 90%. Further, the Activity in test [12] was 47.2%; in test [13], 44.9%; in [14], 19.8%; in test [15] it was 3.2%; in test [16], 0.4%; in test [17] it was 26.5%. The Activity result in test [18] is “Dose-dependent effect”.

Source of the values: ChEMBL document CHEMBL4613315, “Design of First-in-Class Dual EZH2/HDAC Inhibitor: Biochemical Activity and Biological Evaluation in Cancer Cells” (ACS Med Chem Lett, 2020).
